According to ChEMBL document CHEMBL4477204, “Tetrahydroisoquinoline-Derived Urea and 2,5-Diketopiperazine Derivatives as Selective Antagonists of the Transient Receptor Potential Melastatin 8 (TRPM8) Channel Receptor and Antiprostate Cancer Agents” (J Med Chem, 2016):
pEC50, pIC50: −log10 of the molar value. Active and inactive are the calls of the source. The rule behind the calls is not given here.

Experiments:
[1] = target: T1, Transient receptor potential cation channel subfamily M member 8 (Rattus norvegicus, UniProt Q8R455); assay: Antagonist activity at recombinant rat TRPM8 expressed in HEK293 cells assessed as inhibition of icilin-induced intracellular calcium accumulation preincubated for 5 mins followed by icilin addition by Fluo-4-AM probe-based spectrofluorimetric assay; assay type: cell-based
Method in brief: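 HEK-293 cells stably expressing the listed TRP channel (human TRPV1; rat TRPM8, TRPA1, TRPV2, TRPV3 or TRPV4) were Fluo-4-AM loaded (4 µM, 1 h, 25 °C) and suspended in Tyrode's buffer pH 7.4. Compound was added 5 min before agonist: icilin 0.25 µM (TRPM8), capsaicin 0.1 µM (TRPV1), AITC 100 µM (TRPA1), LPC 3 µM (TRPV2), thymol 100 µM (TRPV3), 4α-PDD 1 µM (TRPV4). Agonist alone was taken as 100%. IC50 from sigmoidal fit, at least triplicate.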

[2] = target: T1, Transient receptor potential cation channel subfamily M member 8; assay: Agonist activity at recombinant rat TRPM8 expressed in HEK293 cells assessed as increase in intracellular calcium accumulation by Fluo-4-AM probe-based spectrofluorimetric assay; assay type: cell-based; settings: for EC50: hek293; for pEC50: read-out: EC50
Method in brief: (§1)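 HEK-293 cells stably expressing rat TRPM8 were loaded with Fluo-4-AM (4 µM, 0.02% Pluronic F-127) for 1 h at 25 °C in serum-free EMEM. They were then washed and suspended in Tyrode's buffer pH 7.4 in a stirred cuvette. [Ca2+]i fluorescence (ex 488/em 516 nm) was read before and after compound addition. Wild-type HEK-293 response was subtracted. Efficacy is expressed versus 4 µM ionomycin; EC50 comes from a sigmoidal fit.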

[3] = target: Transient receptor potential cation channel subfamily M member 8 (Rattus norvegicus) (UniProt Q8R455); assay: Agonist activity at recombinant rat TRPM8 expressed in HEK293 cells assessed as increase in intracellular calcium accumulation by Fluo-4-AM probe-based spectrofluorimetric assay relative to ionomycin; assay type: cell-based; method in brief: as §1
[4] = target: Transient receptor potential cation channel subfamily M member 8 (Rattus norvegicus) (UniProt Q8R455); assay: Agonist activity at recombinant rat TRPM8 expressed in HEK293 cells assessed as increase in intracellular calcium accumulation up to 10 uM by Fluo-4-AM probe-based spectrofluorimetric assay; assay type: cell-based; method in brief: as §1
[5] = in vitro; settings: C57BL/6, mouse, liver microsomes

Transient receptor potential cation channel subfamily M member 8 (Rattus norvegicus), sequence (Q8R455 whole entry, looked up): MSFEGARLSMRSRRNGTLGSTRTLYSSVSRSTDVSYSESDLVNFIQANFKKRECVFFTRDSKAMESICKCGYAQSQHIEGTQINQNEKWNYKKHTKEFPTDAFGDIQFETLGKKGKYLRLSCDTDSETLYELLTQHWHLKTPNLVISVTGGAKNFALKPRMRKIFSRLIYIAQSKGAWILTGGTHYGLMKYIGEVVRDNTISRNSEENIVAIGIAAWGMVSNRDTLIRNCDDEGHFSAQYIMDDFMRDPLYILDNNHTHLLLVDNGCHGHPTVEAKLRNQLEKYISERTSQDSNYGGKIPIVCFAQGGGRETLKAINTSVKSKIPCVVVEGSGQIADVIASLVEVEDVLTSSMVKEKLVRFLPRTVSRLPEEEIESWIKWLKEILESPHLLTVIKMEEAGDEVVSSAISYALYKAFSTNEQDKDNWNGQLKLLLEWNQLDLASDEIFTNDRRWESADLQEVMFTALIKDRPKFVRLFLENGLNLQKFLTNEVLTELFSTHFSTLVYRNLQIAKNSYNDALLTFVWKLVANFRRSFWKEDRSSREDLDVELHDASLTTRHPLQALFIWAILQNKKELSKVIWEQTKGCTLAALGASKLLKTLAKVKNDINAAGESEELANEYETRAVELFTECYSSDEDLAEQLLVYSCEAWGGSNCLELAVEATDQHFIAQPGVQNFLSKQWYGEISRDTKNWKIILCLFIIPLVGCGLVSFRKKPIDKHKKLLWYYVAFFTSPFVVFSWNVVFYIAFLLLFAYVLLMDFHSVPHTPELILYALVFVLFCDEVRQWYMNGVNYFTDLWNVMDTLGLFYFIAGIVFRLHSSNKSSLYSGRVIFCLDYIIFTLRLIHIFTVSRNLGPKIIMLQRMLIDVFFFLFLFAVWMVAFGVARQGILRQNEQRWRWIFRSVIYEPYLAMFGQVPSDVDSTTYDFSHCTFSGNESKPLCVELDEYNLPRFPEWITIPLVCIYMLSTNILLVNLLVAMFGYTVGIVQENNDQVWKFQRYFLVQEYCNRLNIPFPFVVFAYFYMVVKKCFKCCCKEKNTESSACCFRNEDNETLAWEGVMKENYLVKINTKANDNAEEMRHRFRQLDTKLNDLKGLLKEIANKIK
T1 sequence (Q8R455 whole entry): as the sequence (Q8R455 whole entry, looked up) above

Row | pIC50 [1] | EC50 [2] | Activity [3] | Activity [4] | pEC50 [2] | CLint scaled at 1 h, 3 µM [5] | Compound
1 | < 4.30 | Not Active | – | – | – | – | COc1ccc(CCNC(=O)N2CCc3cc(OC)c(OC)cc3C2c2cccc([N+](=O)[O-])c2)cc1OC (configuration not stated)
2 | 4.50 | Not Active | – | – | – | – | COc1ccc(CCNC(=O)N2CCc3cc(OC)c(OC)cc3C2c2ccc(Cl)cc2)cc1OC (configuration not stated)
3 | < 4.30 | Not Active | – | – | – | – | CCC1c2cc(OC)c(OC)cc2CCN1C(=O)NCCc1ccc(OC)c(OC)c1 (configuration not stated)
4 | 4.37 | Not Active | – | – | – | – | COc1ccc(/C=C2\NC(=O)[C@@H]3Cc4cc(OC)c(OC)cc4[C@@H](c4ccc(Br)cc4)N3C2=O)cc1OC
5 | < 4.30 | – | 15.3% | inactive | 4.58 | – | CCC1c2cc(OC)c(OC)cc2CCN1C(=O)NCCc1cc(OC)c(OC)cc1C(CC)S(=O)(=O)c1ccc(C)cc1 (configuration not stated)
6 | 5.92 | Not Active | – | – | – | 39.6 mL/min/kg | COc1ccc(CCNC(=O)N2CCc3cc(OC)c(OC)cc3C2c2ccccc2)cc1OC (configuration not stated)
7 | < 4.30 | Not Active | – | – | – | – | COc1cc2c(cc1OC)[C@@H](c1ccc(F)cc1)N(C(=O)N1CCc3cc(OC)c(OC)cc3[C@@H]1c1ccc(F)cc1)CC2
8 | 4.41 | Not Active | – | – | – | – | COc1ccc(/C=C2\NC(=O)[C@@H]3Cc4cc(OC)c(OC)cc4[C@@H](c4ccccc4Cl)N3C2=O)cc1OC
9 | < 4.30 | Not Active | – | – | – | – | COc1ccc(CCNC(=O)NCCc2ccc(OC)c(OC)c2)cc1OC
10 | < 4.30 | Not Active | – | – | – | – | CCCC1c2cc(OC)c(OC)cc2CCN1C(=O)NCCc1ccc(OC)c(OC)c1 (configuration not stated)
11 | 4.89 | – | 14.7% | inactive | 4.80 | – | COc1ccc(/C=C2\NC(=O)[C@@H]3Cc4cc(OC)c(OC)cc4[C@@H](c4ccccc4)N3C2=O)cc1OC
12 | 4.32 | Not Active | – | – | – | – | COc1ccc(CCNC(=O)N2CCc3cc(OC)c(OC)cc3C2c2ccc(Br)cc2)cc1OC (configuration not stated)
13 | < 4.30 | Not Active | – | – | – | – | COc1cc2c(cc1OC)C(c1ccc(C(F)(F)F)cc1)N(C(C)=O)CC2 (configuration not stated)
14 | 5.07 | Not Active | – | – | – | – | CCC[C@H]1c2cc(OC)c(OC)cc2CCN1C(=O)N1CCc2cc(OC)c(OC)cc2[C@@H]1CCC (racemic)
15 | 5.66 | Not Active | – | – | – | 19.1 mL/min/kg | COc1cc2c(cc1OC)[C@H](c1ccc(Br)cc1)N(C(=O)N1CCc3cc(OC)c(OC)cc3[C@@H]1c1ccc(Br)cc1)CC2 (racemic)
16 | 4.70 | Not Active | – | – | – | 52.9 mL/min/kg | COc1cc2c(cc1OC)[C@H](c1ccccc1Cl)N(C(=O)N1CCc3cc(OC)c(OC)cc3[C@@H]1c1ccccc1Cl)CC2 (racemic)
17 | 4.34 | Not Active | – | – | – | – | COc1ccc(CCNC(=O)N2CCc3cc(OC)c(OC)cc3C2c2ccccc2Cl)cc1OC (racemic)
18 | 4.35 | Not Active | – | – | – | – | COc1cc2c(cc1OC)[C@H](c1cccc([N+](=O)[O-])c1)N(C(=O)N1CCc3cc(OC)c(OC)cc3[C@@H]1c1cccc([N+](=O)[O-])c1)CC2 (racemic)
19 | < 4.30 | – | 22.7% | inactive | 4.85 | – | COc1cc2c(cc1OC)[C@H](c1ccc([N+](=O)[O-])cc1)N(C(=O)N1CCc3cc(OC)c(OC)cc3[C@@H]1c1ccc([N+](=O)[O-])cc1)CC2 (racemic)

Continued, compound first:

Row | Compound | pIC50 [1] | EC50 [2] | Activity [3] | Activity [4] | pEC50 [2] | CLint scaled at 1 h, 3 µM [5]
20 | COc1cc2c(cc1OC)C(c1cccc(-c3cccc([N+](=O)[O-])c3)n1)=NCC2 | 4.64 | Not Active | – | – | – | –
21 | COc1ccc(/C=C2\NC(=O)[C@@H]3Cc4cc(OC)c(OC)cc4[C@@H](c4cccc([N+](=O)[O-])c4)N3C2=O)cc1OC | 4.45 | Not Active | – | – | – | –
22 | COc1cc2c(cc1OC)[C@@H](c1ccc(C(F)(F)F)cc1)N(C(=O)N1CCc3cc(OC)c(OC)cc3[C@@H]1c1ccc(C(F)(F)F)cc1)CC2 | 4.97 | Not Active | – | – | – | –
23 | COc1cc2c(cc1OC)[C@@H](c1ccc(Oc3ccc([N+](=O)[O-])cc3)cc1)N(C(=O)N1CCc3cc(OC)c(OC)cc3[C@@H]1c1ccc(Oc3ccc([N+](=O)[O-])cc3)cc1)CC2 | < 4.30 | Not Active | – | – | – | –
24 | COc1cc2c(cc1OC)[C@H](c1ccc3ccccc3c1)N(C(=O)N1CCc3cc(OC)c(OC)cc3[C@@H]1c1ccc3ccccc3c1)CC2 (racemic) | < 4.30 | Not Active | – | – | – | –
25 | COc1cc2c(cc1OC)C(c1ccc([N+](=O)[O-])cc1[N+](=O)[O-])NCC2 (racemic) | < 4.30 | Not Active | – | – | – | –
26 | COc1cc2c(cc1OC)[C@H](c1ccc([N+](=O)[O-])cc1[N+](=O)[O-])N(C(=O)N1CCc3cc(OC)c(OC)cc3[C@@H]1c1ccc([N+](=O)[O-])cc1[N+](=O)[O-])CC2 (racemic) | < 4.30 | Not Active | – | – | – | –
27 | COc1cc2c(cc1OC)C(c1cccc(-c3cccc([N+](=O)[O-])c3)n1)NCC2 (racemic) | < 4.30 | Not Active | – | – | – | –
28 | COc1cc2c(cc1OC)[C@H](c1ccc(Oc3ccc([N+](=O)[O-])cc3)cc1)N(C(=O)N1CCc3cc(OC)c(OC)cc3[C@@H]1c1ccc(Oc3ccc([N+](=O)[O-])cc3)cc1)CC2 (racemic) | < 4.30 | Not Active | – | – | – | –
29 | COc1cc2c(cc1OC)[C@H](c1ccc(C(F)(F)F)cc1)N(C(=O)N1CCc3cc(OC)c(OC)cc3[C@@H]1c1ccc(C(F)(F)F)cc1)CC2 (racemic) | 6.74 | Not Active | – | – | – | 10.1 mL/min/kg
30 | COc1ccc(OC)c(C[C@@H]2NC(=O)[C@@H]3Cc4c(OC)ccc(OC)c4[C@@H](/C=C/c4ccccc4)N3C2=O)c1 (racemic) | 4.51 | Not Active | – | – | – | –
31 | COc1cc2c(cc1OC)[C@H](c1cccc(-c3cccc([N+](=O)[O-])c3)n1)N(C(=O)N1CCc3cc(OC)c(OC)cc3[C@@H]1c1cccc(-c3cccc([N+](=O)[O-])c3)n1)CC2 (racemic) | 4.36 | Not Active | – | – | – | –
32 | COc1cc(C[C@@H]2NC(=O)[C@@H]3Cc4c(OC)c(C)c(OC)c(OC)c4[C@H](/C=C/c4ccccc4)N3C2=O)c(OC)c(C)c1OC (racemic) | 5.49 | – | 26.6% | inactive | 4.68 | –
33 | COc1cc(C[C@@H]2NC(=O)[C@H](Cc3cc(OC)c(OC)c(C)c3OC)NC2=O)c(OC)c(C)c1OC (racemic) | < 4.30 | Not Active | – | – | – | –
34 | COc1c(C)c(OC)c(OC)c2c1C[C@H]1C(=O)N3[C@@H](Cc4c(OC)c(C)c(OC)c(OC)c4[C@@H]3/C=C/c3ccccc3)C(=O)N1[C@H]2/C=C/c1ccccc1 (racemic) | 5.06 | Not Active | – | – | – | –
35 | COc1cc2c(cc1OC)C(c1ccc(Cl)cc1)NCC2 (racemic) | < 4.30 | Not Active | – | – | – | –
